From ChEMBL document CHEMBL1134346, “Labeling and evaluation of N-[11C]methylated quinoline-2-carboxamides as potential radioligands for visualization of peripheral benzodiazepine receptors” (J Med Chem, 2001)

What was measured:
Rattus norvegicus [1] = organism: Rattus norvegicus; experiment: Tissue (spleen) distribution in Albino male CD rats after 5 minutes expressed as percent of injected dose per gram of organ.; assay type: ADME, organism-based; details: in vivo
Method in brief: (§1)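 Male albino CD rats (225-250 g) received the 11C-labelled radioligand in saline by tail-vein injection. Three rats per time point were decapitated under light ether anaesthesia at 5, 15, 30, 60 or 90 min. Blood was collected heparinized and plasma separated by centrifugation. The pituitary was dissected from the brain. Lung, liver (three-lobe pieces) and right deltoid muscle were sampled, washed in cold saline, gamma-counted and weighed. Results are %I.D./g.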

Rattus norvegicus [2] = organism: Rattus norvegicus; experiment: Tissue (spleen) distribution in Albino male CD rats after 90 minutes expressed as percent of injected dose per gram of organ.; assay type: ADME, organism-based; details: in vivo, 1.5 h
Rattus norvegicus [3] = organism: Rattus norvegicus; experiment: Tissue (testicle) distribution in Albino male CD rats after 15 minutes expressed as percent of injected dose per gram of organ.; assay type: ADME, organism-based; details: in vivo, 0.25 h; method in brief: as §1
Rattus norvegicus [4] = organism: Rattus norvegicus; experiment: Tissue (testicle) distribution in Albino male CD rats after 5 minutes expressed as percent of injected dose per gram of organ.; assay type: ADME, organism-based; details: in vivo; method in brief: as §1
Rattus norvegicus [5] = organism: Rattus norvegicus; experiment: Tissue (kidney) distribution in Albino male CD rats after 60 minutes expressed as percent of injected dose per gram of organ.; assay type: ADME, organism-based; details: in vivo, 1 h
Method in brief: (§2)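 Radioligand given in saline into tail vein of male albino CD rats (225-250 g); 100-200 µCi per animal, 1-2 Ci/µmol at injection depending on radioligand. Three rats per time point were decapitated under light ether anaesthesia. Blood, plasma, brain regions and washed organs were weighed and gamma-counted. Uptake is %I.D./g tissue, mean ± SD.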

Rattus norvegicus [6] = organism: Rattus norvegicus; experiment: Tissue (kidney) distribution in Albino male CD rats after 90 minutes expressed as percent of injected dose per gram of organ.; assay type: ADME, organism-based; details: in vivo, 1.5 h; method in brief: as §2
Rattus norvegicus [7] = organism: Rattus norvegicus; experiment: Tissue (liver) concentration of radioactivity at 30 min post-injection into Albino male CD rats with vehicle.; assay type: ADME, organism-based; details: in vivo, 0.5 h
Method in brief: (§3)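 Separate groups of five rats received tail-vein PK 11195 (1.4-1.6 mg; 5 mg/kg) in 30 µL DMSO:EtOH 1:1, or vehicle alone, immediately before iv radioligand (90-170 µCi in saline, 0.9-1 Ci/µmol). Rats were decapitated at 30 min and tissues gamma-counted; values are %I.D./g.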

Rattus norvegicus [8] = organism: Rattus norvegicus; experiment: Tissue (liver) distribution in Albino male CD rats after 15 minutes expressed as percent of injected dose per gram of organ.; assay type: ADME, organism-based; details: in vivo, 0.25 h; method in brief: as §2
Rattus norvegicus [9] = organism: Rattus norvegicus; experiment: Tissue (liver) distribution in Albino male CD rats after 30 minutes expressed as percent of injected dose per gram of organ.; assay type: ADME, organism-based; details: in vivo, 0.5 h; method in brief: as §1
Rattus norvegicus [10] = organism: Rattus norvegicus; experiment: Tissue (liver) distribution in Albino male CD rats after 90 minutes expressed as percent of injected dose per gram of organ.; assay type: ADME, organism-based; details: in vivo, 1.5 h; method in brief: as §1
Rattus norvegicus [11] = organism: Rattus norvegicus; experiment: Tissue (lung) concentration of radioactivity at 30 min post-injection into Albino male CD rats with vehicle.; assay type: ADME, organism-based; details: in vivo, 0.5 h
Method in brief: (§4)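 Blocking study in male albino CD rats, five per group. Immediately before the 11C radioligand (in saline, i.v. tail vein), rats received 30 µL tail-vein PK 11195 (5 mg/kg; 1.4-1.6 mg) in DMSO:EtOH 1:1, or vehicle. Rats were decapitated at 30 min. Tissues were dissected, washed, gamma-counted and weighed as in the biodistribution study. Results are %I.D./g.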

Rattus norvegicus [12] = organism: Rattus norvegicus; experiment: Tissue (lung) distribution in Albino male CD rats after 5 minutes expressed as percent of injected dose per gram of organ.; assay type: ADME, organism-based; details: in vivo; method in brief: as §1
Rattus norvegicus [13] = organism: Rattus norvegicus; experiment: Tissue (lung) distribution in Albino male CD rats after 60 minutes expressed as percent of injected dose per gram of organ.; assay type: ADME, organism-based; details: in vivo, 1 h; method in brief: as §1
Rattus norvegicus [14] = organism: Rattus norvegicus; experiment: Tissue (lung) distribution in Albino male CD rats after 90 minutes expressed as percent of injected dose per gram of organ.; assay type: ADME, organism-based; details: in vivo, 1.5 h; method in brief: as §1
Rattus norvegicus [15] = organism: Rattus norvegicus; experiment: Tissue (blood) distribution in Albino male CD rats after 30 minutes expressed as percent of injected dose per gram of organ.; assay type: ADME, organism-based; details: in vivo, 0.5 h; method in brief: as §2
Rattus norvegicus [16] = organism: Rattus norvegicus; experiment: Tissue (blood) distribution in Albino male CD rats after 5 minutes expressed as percent of injected dose per gram of organ.; assay type: ADME, organism-based; details: in vivo; method in brief: as §2
Rattus norvegicus [17] = organism: Rattus norvegicus; experiment: Tissue (adrenal gland) concentration of radioactivity at 30 min post-injection into Albino male CD rats with vehicle.; assay type: ADME, organism-based; details: in vivo, 0.5 h; method in brief: as §3
Rattus norvegicus [18] = organism: Rattus norvegicus; experiment: Tissue (adrenal gland) distribution in Albino male CD rats after 15 minutes expressed as percent of injected dose per gram of organ.; assay type: ADME, organism-based; details: in vivo, 0.25 h; method in brief: as §2
Rattus norvegicus [19] = organism: Rattus norvegicus; experiment: Tissue (adrenal gland) distribution in Albino male CD rats after 60 minutes expressed as percent of injected dose per gram of organ.; assay type: ADME, organism-based; details: in vivo, 1 h; method in brief: as §2
Rattus norvegicus [20] = organism: Rattus norvegicus; experiment: Tissue (adrenal gland) distribution in Albino male CD rats after 90 minutes expressed as percent of injected dose per gram of organ.; assay type: ADME, organism-based; details: in vivo, 1.5 h; method in brief: as §2
Rattus norvegicus [21] = organism: Rattus norvegicus; experiment: Tissue (spleen) distribution in Albino male CD rats after 15 minutes expressed as percent of injected dose per gram of organ.; assay type: ADME, organism-based; details: in vivo, 0.25 h
Rattus norvegicus [22] = organism: Rattus norvegicus; experiment: Tissue (muscle) concentration of radioactivity at 30 min post-injection into Albino male CD rats with vehicle.; assay type: ADME, organism-based; details: in vivo, 0.5 h; method in brief: as §4
Rattus norvegicus [23] = organism: Rattus norvegicus; experiment: Tissue (cortex) concentration of radioactivity at 30 min post-injection into Albino male CD rats with vehicle.; assay type: ADME, organism-based; details: in vivo, 0.5 h; method in brief: as §3
Rattus norvegicus [24] = organism: Rattus norvegicus; experiment: Tissue (cortex) distribution in Albino male CD rats after 5 minutes expressed as percent of injected dose per gram of organ.; assay type: ADME, organism-based; details: in vivo; method in brief: as §2
Rattus norvegicus [25] = organism: Rattus norvegicus; experiment: Tissue (cortex) distribution in Albino male CD rats after 60 minutes expressed as percent of injected dose per gram of organ.; assay type: ADME, organism-based; details: in vivo, 1 h; method in brief: as §2
Rattus norvegicus [26] = organism: Rattus norvegicus; experiment: Tissue (muscle) distribution in Albino male CD rats after 90 minutes expressed as percent of injected dose per gram of organ.; assay type: ADME, organism-based; details: in vivo, 1.5 h; method in brief: as §1
Rattus norvegicus [27] = organism: Rattus norvegicus; experiment: Tissue (pituitary) distribution in Albino male CD rats after 15 minutes expressed as percent of injected dose per gram of organ.; assay type: ADME, organism-based, Pituitary gland; details: in vivo, 0.25 h; method in brief: as §1
Rattus norvegicus [28] = organism: Rattus norvegicus; experiment: Tissue (pituitary) distribution in Albino male CD rats after 60 minutes expressed as percent of injected dose per gram of organ.; assay type: ADME, organism-based, Pituitary gland; details: in vivo, 1 h; method in brief: as §1
Rattus norvegicus [29] = organism: Rattus norvegicus; experiment: Tissue (pituitary) distribution in Albino male CD rats after 90 minutes expressed as percent of injected dose per gram of organ.; assay type: ADME, organism-based, Pituitary gland; details: in vivo, 1.5 h; method in brief: as §1
Rattus norvegicus [30] = organism: Rattus norvegicus; experiment: Tissue (plasma) distribution in Albino male CD rats after 15 minutes expressed as percent of injected dose per gram of organ.; assay type: ADME, organism-based; details: in vivo, 0.25 h; method in brief: as §1
Rattus norvegicus [31] = organism: Rattus norvegicus; experiment: Tissue (plasma) distribution in Albino male CD rats after 60 minutes expressed as percent of injected dose per gram of organ.; assay type: ADME, organism-based; details: in vivo, 1 h; method in brief: as §1
Rattus norvegicus [32] = organism: Rattus norvegicus; experiment: Tissue (plasma) distribution in Albino male CD rats after 90 minutes expressed as percent of injected dose per gram of organ.; assay type: ADME, organism-based; details: in vivo, 1.5 h; method in brief: as §1
Rattus norvegicus [33] = organism: Rattus norvegicus; experiment: Tissue (heart) distribution in Albino male CD rats after 5 minutes expressed as percent of injected dose per gram of organ.; assay type: ADME, organism-based; details: in vivo; method in brief: as §2
Rattus norvegicus [34] = organism: Rattus norvegicus; experiment: Tissue (intestine) distribution in Albino male CD rats after 30 minutes expressed as percent of injected dose per gram of organ.; assay type: ADME, organism-based; details: in vivo, 0.5 h; method in brief: as §2
Rattus norvegicus [35] = organism: Rattus norvegicus; experiment: Tissue (intestine) distribution in Albino male CD rats after 90 minutes expressed as percent of injected dose per gram of organ.; assay type: ADME, organism-based; details: in vivo, 1.5 h; method in brief: as §2
Rattus norvegicus [36] = organism: Rattus norvegicus; experiment: Tissue (kidney) distribution in Albino male CD rats after 15 minutes expressed as percent of injected dose per gram of organ.; assay type: ADME, organism-based; details: in vivo, 0.25 h; method in brief: as §2
Rattus norvegicus [37] = organism: Rattus norvegicus; experiment: Tissue (cerebellum) distribution in Albino male CD rats after 15 minutes expressed as percent of injected dose per gram of organ.; assay type: ADME, organism-based; details: in vivo, 0.25 h; method in brief: as §2
Rattus norvegicus [38] = organism: Rattus norvegicus; experiment: Tissue (cerebellum) distribution in Albino male CD rats after 30 minutes expressed as percent of injected dose per gram of organ.; assay type: ADME, organism-based; details: in vivo, 0.5 h; method in brief: as §2
Rattus norvegicus [39] = organism: Rattus norvegicus; experiment: Tissue (cerebellum) distribution in Albino male CD rats after 90 minutes expressed as percent of injected dose per gram of organ.; assay type: ADME, organism-based; details: in vivo, 1.5 h; method in brief: as §2
[40] = target: Translocator protein (Rattus norvegicus) (UniProt P16257); experiment: Tissue (cortex) concentration of radioactivity at 30 min post-injection into Albino male CD rats after pretreatment with cold PK 11195.; assay type: functional; method in brief: as §3
Translocator protein (Rattus norvegicus), sequence (P16257 whole entry, looked up): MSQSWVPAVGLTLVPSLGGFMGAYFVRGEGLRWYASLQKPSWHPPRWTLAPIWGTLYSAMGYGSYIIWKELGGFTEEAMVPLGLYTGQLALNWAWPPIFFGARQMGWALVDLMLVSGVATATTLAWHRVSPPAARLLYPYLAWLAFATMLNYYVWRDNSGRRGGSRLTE

I.D./g (Rattus norvegicus [1]): 0.5%
I.D./g (Rattus norvegicus [2]): 1.06%
I.D./g (Rattus norvegicus [3]): 0.05%
I.D./g (Rattus norvegicus [4]): 0.06%
I.D./g (Rattus norvegicus [5]): 0.78%
I.D./g (Rattus norvegicus [6]): 0.73%
I.D./g (Rattus norvegicus [7]): 0.3%
I.D./g (Rattus norvegicus [8]): 0.5%
I.D./g (Rattus norvegicus [9]): 0.55%
I.D./g (Rattus norvegicus [10]): 0.27%
I.D./g (Rattus norvegicus [11]): 0.91%
I.D./g (Rattus norvegicus [12]): 3.09%
I.D./g (Rattus norvegicus [13]): 1.33%
I.D./g (Rattus norvegicus [14]): 1.27%
I.D./g (Rattus norvegicus [15]): 0.06%
I.D./g (Rattus norvegicus [16]): 0.13%
I.D./g (Rattus norvegicus [17]): 1.6%
I.D./g (Rattus norvegicus [18]): 1.38%
I.D./g (Rattus norvegicus [19]): 2.27%
I.D./g (Rattus norvegicus [20]): 1.8%
I.D./g (Rattus norvegicus [21]): 0.92%
I.D./g (Rattus norvegicus [22]): 0.09%
I.D./g (Rattus norvegicus [23]): 0.05%
I.D./g (Rattus norvegicus [24]): 0.12%
I.D./g (Rattus norvegicus [25]): 0.04%
I.D./g (Rattus norvegicus [26]): 0.12%
I.D./g (Rattus norvegicus [27]): 0.2%
I.D./g (Rattus norvegicus [28]): 0.25%
I.D./g (Rattus norvegicus [29]): 0.2%
I.D./g (Rattus norvegicus [30]): 0.05%
I.D./g (Rattus norvegicus [31]): 0.03%
I.D./g (Rattus norvegicus [32]): 0.02%
I.D./g (Rattus norvegicus [33]): 0.86%
I.D./g (Rattus norvegicus [34]): 0.4%
I.D./g (Rattus norvegicus [35]): 0.37%
I.D./g (Rattus norvegicus [36]): 0.6%
I.D./g (Rattus norvegicus [37]): 0.08%
I.D./g (Rattus norvegicus [38]): 0.09%
I.D./g (Rattus norvegicus [39]): 0.04%
I.D./g [40]: > 0.04%
Compound: CCC(C)N(C)C(=O)c1nc2ccccc2c(-c2ccccc2)c1C (stereo not given)
